According to publication PMC5809185 (Parasitology international, 2018):
Read-outs that look alike come from different tables or passages of the source.

Legend:
[1] = test system: hepatocytes (HC04); conditions: read-out: HC04 IC50; cytotoxicity; ref Guigemende 2010; cited from earlier work
[2] = molecular target: human albumin column (Homo sapiens, UniProt P02768); experiment: Chromatography-based protein binding; type: in vitro ADME; conditions: plasma protein binding estimated using a chromatographic method
Sequence of human albumin column (P02768 25-609): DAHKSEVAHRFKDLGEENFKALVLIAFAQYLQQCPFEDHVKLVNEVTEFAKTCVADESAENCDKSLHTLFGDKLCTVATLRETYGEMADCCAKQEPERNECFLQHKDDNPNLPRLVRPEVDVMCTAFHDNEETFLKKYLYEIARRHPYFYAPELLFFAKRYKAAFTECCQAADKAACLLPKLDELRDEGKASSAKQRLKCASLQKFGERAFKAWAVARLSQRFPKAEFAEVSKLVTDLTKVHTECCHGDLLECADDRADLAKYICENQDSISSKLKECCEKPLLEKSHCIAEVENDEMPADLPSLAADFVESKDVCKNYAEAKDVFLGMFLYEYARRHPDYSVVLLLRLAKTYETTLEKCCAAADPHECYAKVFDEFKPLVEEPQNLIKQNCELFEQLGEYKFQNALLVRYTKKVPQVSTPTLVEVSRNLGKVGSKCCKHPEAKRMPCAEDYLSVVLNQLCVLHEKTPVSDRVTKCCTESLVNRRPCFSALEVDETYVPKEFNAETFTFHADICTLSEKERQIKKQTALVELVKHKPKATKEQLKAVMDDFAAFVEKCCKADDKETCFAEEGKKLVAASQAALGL

[3] = test system: five mammalian cell lines (HFF, HEK293, HC04, RAJI, NR-9456); experiment: Cytotoxicity across five mammalian cell lines / in vitro therapeutic index; type: cell-based; conditions: at the concentrations tested
[4] = Metabolic stability in human liver microsomes; type: in vitro ADME; conditions: for CLint, in vitro / T1/2: 1 μM, 0.4 mg/mL protein
[5] = Partition coefficient by gradient HPLC; type: physicochemical
[6] = Metabolic stability in mouse liver microsomes; type: in vitro ADME; conditions: for CLint, in vitro / T1/2: 1 μM, 0.4 mg/mL protein
[7] = test system: kidney (HEK293); conditions: read-out: HEK293 IC50; cytotoxicity; ref Guigemende 2010; cited from earlier work
[8] = test system: Human foreskin fibroblast (HFF); conditions: read-out: HFF IC50; cytotoxicity; ref Guigemende 2010; cited from earlier work
[9] = test system: B lymphocyte (RAJI); conditions: read-out: RAJI IC50; cytotoxicity; ref Guigemende 2010; cited from earlier work
[10] = test system: Salmonella typhimurium (TA100 strain); experiment: Bacterial reverse mutation; type: cell-based; conditions: for Ames Assay (TA100): 3x the averaged T. gondii IC50, 48 replicates, point mutagenicity
[11] = test system: murine-derived macrophage (NR-9456); experiment: Cell toxicity assay; type: cell-based; conditions: read-out: NR-9456 IC50, 24 h
Summary of the method: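 Bone marrow-derived murine macrophages kept in D10 (DMEM, 10% heat-inactivated bovine serum, 2 mM L-glutamine, penicillin/streptomycin, 20% Medium 199, gentamicin) at 37°C, 5% CO2. Grown to confluence in 96-well plates, then exposed to test compound at 0 to 100 μM for 24 h. Alamar blue added for 4 h, and fluorescence read for IC50.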

[12] = test system: T. gondii RH-dTom tachyzoites; experiment: In vivo T. gondii survival study; set-up: species or system Swiss Webster CFW mice; conditions: lethal dose of T. gondii strain RH tachyzoites
[13] = test system: T. gondii RH-dTom tachyzoites in pretreated HFF cells; experiment: Host cell pre-treatment assay; type: cell-based, Toxoplasma gondii; conditions: HFF cells exposed to 10 μM for 24 h, washed, then infected with RH-dTom
Summary of the method: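 HFF seeded at 20,000 cells/well in D10 and grown to confluence. Treated with 10 μM test compound for 24 h, then washed three times with D10 media. Infected with 2,000 RH-dTom (red fluorescent dTomato) tachyzoites. Parasite growth read by fluorescence at day 5 (methods) or day 4 (figure legend) post-infection. Run in triplicate.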

[14] = Kinetic aqueous solubility by nephelometry; type: physicochemical; conditions: pH 6.5 phosphate buffer; 30 min at room temperature; 1% DMSO
[15] = test system: T. gondii PRU-dTom; experiment: T. gondii PRU-dTom; type: cell-based; conditions: Toxoplasma gondii, 120 h, read-out: T. gondii PRU-dTom IC50
Summary of the method: (§1)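 Confluent HFF (20,000 cells/well, D10, 37°C, 5% CO2) infected with 2,000 dTomato-expressing tachyzoites (type I RH or type II PRU). Invasion allowed for 12 h, then media replaced. Test compound added at 0 to 100 μM in duplicate. Parasite fluorescence read at day 5 post-infection for IC50.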

[16] = test system: T. gondii; experiment: T. gondii inhibition in vitro; type: cell-based, Toxoplasma gondii
Summary of the method: as §1

[17] = cytotoxicity, 0 to 100 μM, Alamar blue

Compound | IC50 [1] | cPPB (% bound) [2] | Cell lines whose growth was inhibited [3] | Predicted EH (hepatic extraction ratio) [4] | CLint, in vitro [4] | T1/2 [4] | gLogD (pH 7.4) [5] | CLint, in vitro [6] | T1/2 [6] | IC50 [7] | IC50 [8] | IC50 [9] | Ames Assay (TA100) [10] | IC50 [11, 17] | Decrease of T. gondii growth after host cell pre-treatment [13] | Sol6.5 kinetic solubility [14] | also measured
CCOc1ccc(/C=C/c2nc(=O)c3ccccc3o2)cc1 [KG3] | > 40 µM | 99 % bound | did not inhibit the growth of any of the five cell lines | 0.88 | 129 μL/min/mg protein | 9 min | 2.8 | >886 μL/min/mg protein | <2 min | > 40 µM | > 40 µM | > 40 µM | Negative | > 100 µM | 21% | 1.2 to 2.2 µg/mL | Mice spared (survival) ([12]; 20 mg/kg IP twice daily): 33%
CCc1nc(N)nc(N)c1-c1ccc(Cl)cc1 [Pyrimethamine, reference compound] | > 100 µM |  |  |  |  |  |  |  |  | > 100 µM | > 100 µM | > 100 µM |  |  |  |  | IC50 [15]: 0.79 µM; IC50 ([11]; Mus musculus, Macrophage): > 100 µM; Mice spared (survival) ([12]; 21 mg/kg): 100%; IC50 ([16]; Toxoplasma gondii, read-out: T. gondii IC50 in vitro): 0.25 to 1.5 µM
CC(C)(C)c1cc(/N=N/C(=O)c2ccncc2)cc(C(C)(C)C)c1O [KG8] | > 28 µM | >99.5 % bound | 2/5 | 0.6 | 37 μL/min/mg protein | 47 min | 3.9 | 180 μL/min/mg protein | 10 min | 0.97 µM | > 28 µM | 0.68 µM | Negative | > 100 µM | no effect | 3.1 to 6.3 µg/mL | 
NNC(=O)c1ccncc1 [isoniazid] |  |  |  |  |  |  |  |  |  |  |  |  |  |  |  |  | Efficacy against Toxoplasma gondii in vitro ([16]; data not shown): no efficacy
CC(C)(C)c1cc(C2C(C#N)=C(N)OC3=C2C(=O)CCC3)cc(C(C)(C)C)c1O (stereo not drawn) [KG7] | 3 µM | 93 % bound | 2/5 | 0.97 | 746 μL/min/mg protein | 2 min | 3.9 | >886 μL/min/mg protein | <2 min | > 36 µM | > 36 µM | 3 µM | Negative | > 100 µM | no effect | 3.1 to 6.3 µg/mL | Predicted EH (hepatic extraction ratio) [6]: >0.94; Effect on S. typhimurium growth in Ames assay ([10]; TA100 strain): appeared to inhibit S. typhimurium growth
